Measurements pooled from the literature.
Cell line: HT-29
Read-out: cell growth or viability

| Structure (SMILES) | assay | setting | inhibition |
| --- | --- | --- | --- |
| COc1ccc(C(=O)/C=C/c2ccc(Cl)c(Cl)c2)cc1S(N)(=O)=O | SRB | 10 µM | 150% |
| Cn1c(=O)c(NN=C2C(=O)Nc3ccc(Cl)cc32)nc2ccccc21 | – | 30 µM | 16.1% |
| COc1ccc(C(=O)/C=C/c2ccccc2Br)cc1S(N)(=O)=O | SRB | 10 µM | 117% |
| O=C(N/N=C1\C(=O)N(c2ccccc2)c2ccccc21)c1cc2ccccc2[nH]1 | – | 30 µM | 97% |
| COc1ccc(-c2nc(NN=C3C(=O)Nc4ccccc43)c3ccccc3n2)cc1OC | – | 30 µM | 38.1% |
| COc1ccc(C2=Nn3c(NN=C4C(=O)Nc5ccc(OC)cc54)nnc3SC2)cc1 | SRB | 10 µM | 24% |
| COc1ccc(C(=O)/C=C/c2c(F)cccc2Cl)cc1S(N)(=O)=O | SRB | 10 µM | 92% |
| COc1ccc(C2=Nn3c(NN=C4C(=O)Nc5ccc(Cl)cc54)nnc3SC2)cc1 | SRB | 10 µM | 27% |
| COc1ccc(C(=O)/C=C/c2cccnc2)cc1S(N)(=O)=O | SRB | 10 µM | 76% |
| COc1cc2ncnc(NN=C3C(=O)Nc4ccccc43)c2cc1OC | – | 30 µM | 38.7% |
| CN1C(=O)/C(=N\NC(=O)c2cc3ccccc3[nH]2)c2cc(F)ccc21 | – | 30 µM | 91.3% |
| COc1ccc(-c2nc(NN=C3C(=O)Nc4ccc(F)cc43)c3ccccc3n2)cc1OC | – | 30 µM | 9.6% |
| O=C1Nc2ccccc2/C1=N/NC(=O)c1cc2ccccc2[nH]1 | – | 30 µM | 75.4% |
| COc1ccc2c(c1)C(=NNc1nc(-c3ccc(OC)c(OC)c3)nc3ccccc13)C(=O)N2 | – | 30 µM | 6.2% |
| O=C1Nc2ccc(Cl)cc2/C1=N/NC(=O)c1cc2ccccc2[nH]1 | – | 30 µM | 29.4% |
| COc1ccc(C(=O)/C=C/c2cccc(Br)c2)cc1S(N)(=O)=O | SRB | 10 µM | 156% |
| O=C1Nc2ccc(Br)cc2/C1=N/NC(=O)c1cc2ccccc2[nH]1 | – | 30 µM | 64.5% |
| COc1ccccc1/C=C/C(=O)c1ccc(OC)c(S(N)(=O)=O)c1 | SRB | 10 µM | 81% |
| CN1C(=O)/C(=N\NC(=O)c2cc3ccccc3[nH]2)c2cc(Br)ccc21 | – | 30 µM | 95.2% |
| COc1cc2ncnc(NN=C3C(=O)Nc4ccc(F)cc43)c2cc1OC | – | 10 µM | 13.2% |
